Species: Rattus norvegicus
Assay: Percent inhibition against glucose-6-phosphate hydrolysis in highly intact microsomal preparations obtained from livers of 20-h fasted rats at 0.23 mM
Format: functional, microsomes
Conditions: Liver, Microsome
How it was run: (§1)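 Intact microsomes from 20-h-fasted male Wistar rat liver; 100 μg protein incubated 10 min at 22 °C with 1 mM glucose 6-phosphate in pH 7.0 sucrose/HEPES buffer, ≤1.25% methanol. Released phosphate measured colorimetrically at 630 nm after background subtraction. Percent inhibition versus vehicle control; representative of at least two independent experiments.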

Compound | inhibition [%]
O=C(/C=C/c1ccc(O)cc1)O[C@@H]1C[C@H](C(=O)O)C[C@@H](O)[C@H]1O | 50

Species: Rattus norvegicus
Assay: Percent inhibition against glucose-6-phosphate hydrolysis in highly intact microsomal preparations obtained from livers of 20-h fasted rats at 0.25 mM
Format: functional, microsomes
Conditions: Liver, Microsome
How it was run: as §1

Compound | inhibition [%]
O=C(/C=C/c1ccc(O)cc1)O[C@@H]1CC(C(=O)O)=C[C@@H](O)[C@H]1O | 50

Species: Rattus norvegicus
Assay: Percent inhibition against glucose-6-phosphate hydrolysis in highly intact microsomal preparations obtained from livers of 20-h fasted rats at 1 mM
Format: functional, microsomes
Conditions: Liver, Microsome
How it was run: as §1

Compound | inhibition [%]
O=C(/C=C/c1ccc(O)c(O)c1)O[C@@H]1C[C@@](O)(C(=O)O)[C@H](O)[C@@H](O)[C@H]1O | 10
O=C(/C=C/c1ccc(O)cc1)N[C@@H]1CC(C(=O)O)=C[C@@H](O)[C@H]1O | 15
O=C(/C=C/c1ccc(O)cc1)O[C@@H]1C[C@H](C(=O)O)CC[C@H]1O | 20
COC(=O)[C@]1(O)C[C@@H](O)[C@@H](O)[C@H](OC(=O)/C=C/c2ccc(O)c(O)c2)C1 | 50
O=C(/C=C/c1ccc(O)cc1)O[C@@H]1C[C@](O)(C(=O)O)[C@@H](O)[C@@H](O)[C@H]1O | 30
CCO[C@@]1(C(=O)O)C[C@@H](O)[C@@H](O)[C@H](OC(=O)/C=C/c2ccc(O)cc2)C1 | 38

Tested on: not listed separately
Assay: Inhibition glucose-6-phosphate hydrolysis in highly intact microsomal preparations obtained from livers of 20-h fasted rats.
Format: functional, microsomes, Rattus norvegicus, Liver, Microsome
Conditions: not given
How it was run: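 Male Wistar rats (160-180 g), fasted 20 h; liver microsomes by differential centrifugation, intactness usually above 97% (1 mM mannose 6-phosphate). 100 μg protein, 1 mM glucose 6-phosphate, 250 mM sucrose/50 mM HEPES pH 7.0, 10 min, 22 °C, compound 0.1-1000 μM (MeOH stock). Phosphate read at 630 nm, background-corrected; IC50 by nonlinear least-squares; at least two experiments.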

IC50 [µM] | Compound
31 | O=C(/C=C/c1ccc(O)cc1)O[C@@H]1C[C@](OCCCc2ccccc2)(C(=O)O)C[C@@H](O)[C@H]1O
4.5 | O=C(O[C@@H]1C[C@](OCCCc2ccc(Cl)cc2)(C(=O)O)C[C@@H](O)[C@H]1O)c1snnc1-c1ccccc1
230 | C#CCO[C@@]1(C(=O)O)C[C@@H](O)[C@@H](O)[C@H](OC(=O)/C=C/c2ccc(O)cc2)C1
21 | O=C(/C=C/c1ccc(O)cc1)O[C@@H]1C[C@](OCc2ccc(-c3ccccc3)cc2)(C(=O)O)C[C@@H](O)[C@H]1O
> 1000 | O=C(/C=C/c1cccnc1)O[C@@H]1C[C@](O)(C(=O)O)C[C@@H](O)[C@H]1O
250 | O=C(/C=C/c1ccc(O)cc1)O[C@@H]1C[C@](O)(C(=O)O)C[C@@H](O)[C@H]1O
190 | O=C(/C=C/c1ccc(O)cc1)O[C@@H]1C[C@](OCc2ccccc2)(C(=O)O)C[C@@H](O)[C@H]1O
12 | O=C(COc1ccccc1)O[C@@H]1C[C@](OCCCc2ccc(Cl)cc2)(C(=O)O)C[C@@H](O)[C@H]1O
47 | COc1cccc(CO[C@@]2(C(=O)O)C[C@@H](O)[C@@H](O)[C@H](OC(=O)/C=C/c3ccc(O)cc3)C2)c1
1.3 | C=Cc1ccc(C(=O)O[C@@H]2C[C@](OCCCc3ccc(Cl)cc3)(C(=O)O)C[C@@H](O)[C@H]2O)cc1
230 | O=C(/C=C/c1ccc(O)c(O)c1)O[C@@H]1C[C@](O)(C(=O)O)C[C@@H](O)[C@H]1O [CHLOROGENIC ACID]
2.5 | O=C(/C=C/c1ccc(O)cc1)O[C@@H]1C[C@](OCCCc2ccc(Cl)cc2)(C(=O)O)C[C@@H](O)[C@H]1O
280 | CO[C@@]1(C(=O)O)C[C@@H](O)[C@@H](O)[C@H](OC(=O)/C=C/c2ccc(O)cc2)C1
85 | O=C(/C=C/c1ccc(O)cc1)O[C@@H]1C[C@](OCCCCc2ccc(Cl)cc2)(C(=O)O)C[C@@H](O)[C@H]1O
380 | O=C(/C=C/c1ccsc1)O[C@@H]1C[C@](O)(C(=O)O)C[C@@H](O)[C@H]1O
110 | O=C(/C=C/c1ccc(O)cc1)O[C@@H]1C[C@](OCc2cccs2)(C(=O)O)C[C@@H](O)[C@H]1O

Further lines, the compound ahead of its results:

Compound | IC50 [µM]
O=C(O[C@@H]1C[C@](OCCCc2ccc(Cl)cc2)(C(=O)O)C[C@@H](O)[C@H]1O)C1CCCCC1 | 8.9
O=C(/C=C/c1ccc(O)c(O)c1O)O[C@@H]1C[C@](O)(C(=O)O)C[C@@H](O)[C@H]1O | 310
O=C(CCc1ccc(O)c(O)c1)O[C@@H]1C[C@](O)(C(=O)O)C[C@@H](O)[C@H]1O | 680
CC(C)CCC(=O)O[C@@H]1C[C@](OCCCc2ccc(Cl)cc2)(C(=O)O)C[C@@H](O)[C@H]1O | 41
